From ChEMBL document CHEMBL1134751, “Design and synthesis of ether analogues as potent and selective M2 muscarinic receptor antagonists” (Bioorg Med Chem Lett, 2001)

Experiments:
[1] = biological target: T1, Muscarinic acetylcholine receptor M2 (Homo sapiens) (UniProt P08172); experiment: Ratio of binding affinity against Muscarinic acetylcholine receptor M5 to that of Muscarinic acetylcholine receptor M2
T1 sequence (whole entry): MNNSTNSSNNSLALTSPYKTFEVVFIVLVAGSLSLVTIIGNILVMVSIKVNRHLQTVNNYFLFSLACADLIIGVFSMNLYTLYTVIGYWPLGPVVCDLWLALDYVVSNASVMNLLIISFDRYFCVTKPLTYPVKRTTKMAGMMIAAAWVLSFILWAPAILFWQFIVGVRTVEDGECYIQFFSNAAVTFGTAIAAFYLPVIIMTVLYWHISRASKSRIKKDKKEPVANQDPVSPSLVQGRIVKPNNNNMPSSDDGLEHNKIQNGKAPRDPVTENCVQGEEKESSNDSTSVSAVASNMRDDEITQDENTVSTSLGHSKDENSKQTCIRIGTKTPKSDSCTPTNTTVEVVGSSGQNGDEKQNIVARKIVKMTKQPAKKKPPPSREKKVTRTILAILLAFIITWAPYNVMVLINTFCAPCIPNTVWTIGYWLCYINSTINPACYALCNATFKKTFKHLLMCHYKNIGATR

[2] = biological target: Muscarinic acetylcholine receptors; M2 & M3 (Homo sapiens) (UniProt P20309+P08172); experiment: Ratio of binding affinity against Muscarinic acetylcholine receptor M3 to that of Muscarinic acetylcholine receptor M2; type: protein assay
[3] = biological target: T2, Muscarinic acetylcholine receptor M2 (Homo sapiens, UniProt P08172); experiment: Binding affinity towards Muscarinic acetylcholine receptor M2 stably expressed in CHO-K1 cells using [3H]-QNB as radioligand; type: cell-based
T2 sequence (P08172 whole entry): T1 sequence (whole entry)
Procedure, shortened: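 Competition binding on membranes of clonal cells expressing receptor at 1–9 pmol/mg protein. Incubated with 180 pM [3H]QNB in 10 mM potassium phosphate pH 7.4 plus 1% DMSO and 0.4% methylcellulose for 120 min at rt to equilibrium. Non-specific binding defined with 0.5 mM atropine, protein set for 700–1500 cpm specific binding, then filtration separation. QNB Kd from saturation with 5–2500 pM [3H]QNB.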

[4] = biological target: T1, Muscarinic acetylcholine receptor M2 (Homo sapiens); experiment: Ratio of binding affinity against Muscarinic acetylcholine receptor M4 to that of Muscarinic acetylcholine receptor M2
[5] = biological target: Muscarinic acetylcholine receptors; M1 & M2 (Homo sapiens) (UniProt P11229+P08172); experiment: Ratio of binding affinity against Muscarinic acetylcholine receptor M1 to that of Muscarinic acetylcholine receptor M2; type: protein assay
Muscarinic acetylcholine receptors; M1 & M2 (Homo sapiens), sequence (P11229 whole entry, looked up, one chain of several): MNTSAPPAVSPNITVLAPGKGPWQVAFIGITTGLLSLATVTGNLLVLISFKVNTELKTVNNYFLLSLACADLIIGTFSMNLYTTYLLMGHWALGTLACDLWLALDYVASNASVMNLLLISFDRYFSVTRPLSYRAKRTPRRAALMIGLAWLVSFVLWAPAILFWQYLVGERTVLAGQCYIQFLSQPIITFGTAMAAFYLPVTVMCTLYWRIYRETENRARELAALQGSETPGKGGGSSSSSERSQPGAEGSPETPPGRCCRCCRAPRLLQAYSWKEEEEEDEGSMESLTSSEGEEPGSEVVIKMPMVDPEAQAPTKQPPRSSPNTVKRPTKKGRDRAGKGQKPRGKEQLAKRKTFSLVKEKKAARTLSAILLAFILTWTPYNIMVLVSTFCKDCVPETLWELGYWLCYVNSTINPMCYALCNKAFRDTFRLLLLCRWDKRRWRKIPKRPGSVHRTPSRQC

Ratio [1]	Ratio [2]	Ki [3] [nM]	Ratio [4]	Ratio [5]	SMILES
13	5	59.5	3	8	O=C(COc1ccccc1)N1CCC(N2CCC(Oc3ccc(S(=O)(=O)c4ccc5c(c4)OCO5)cc3)CC2)CC1
		6		4	CCOC(=O)N1CCC(N2CCC(Oc3ccc(S(=O)(=O)c4ccc5c(c4)OCO5)cc3)CC2)CC1
		139			CCCS(=O)(=O)N1CCC(N2CCC(Oc3ccc(S(=O)(=O)c4ccc(OC)cc4)cc3)CC2)CC1
13	5	17.9	2	6	CCOCC(=O)N1CCC(N2CCC(Oc3ccc(S(=O)(=O)c4ccc5c(c4)OCO5)cc3)CC2)CC1
35	50	6.9	4	35	CCCCS(=O)(=O)N1CCC(N2CCC(Oc3ccc(S(=O)(=O)c4ccc5c(c4)OCO5)cc3)CC2)CC1
1480	117	1	18	140	O=C(c1ccnc2ccccc12)N1CCC(N2CCC(Oc3ccc(S(=O)(=O)c4ccc5c(c4)OCO5)cc3)CC2)CC1
4	10	12	2	9	O=C(c1cccc2cccnc12)N1CCC(N2CCC(Oc3ccc(S(=O)(=O)c4ccc5c(c4)OCO5)cc3)CC2)CC1
4	8	34.7	1	2	O=S(=O)(c1ccc(OC2CCN(C3CCN(S(=O)(=O)c4cccc5ccccc45)CC3)CC2)cc1)c1ccc2c(c1)OCO2
196	109	0.2	23	234	Cc1ccsc1C(=O)N1CCC(N2CCC(Oc3ccc(S(=O)(=O)c4ccc5c(c4)OCO5)cc3)CC2)CC1
1	12	15	4	19	O=S(=O)(c1ccc(OC2CCN(C3CCN(S(=O)(=O)Cc4ccccc4)CC3)CC2)cc1)c1ccc2c(c1)OCO2
64	124	0.5	21	233	O=C(c1cccc2ncccc12)N1CCC(N2CCC(Oc3ccc(S(=O)(=O)c4ccc5c(c4)OCO5)cc3)CC2)CC1
50	216	0.5	28	357	O=C(c1cccc2ccccc12)N1CCC(N2CCC(Oc3ccc(S(=O)(=O)c4ccc5c(c4)OCO5)cc3)CC2)CC1
15	6	1.6	6	18	O=C(c1ccccc1)N1CCC(N2CCC(Oc3ccc(S(=O)(=O)c4ccc5c(c4)OCO5)cc3)CC2)CC1
16	2	14	2	10	CC(C)S(=O)(=O)N1CCC(N2CCC(Oc3ccc(S(=O)(=O)c4ccc5c(c4)OCO5)cc3)CC2)CC1
56	132	0.4	31	155	Cc1cccc(C(=O)N2CCC(N3CCC(Oc4ccc(S(=O)(=O)c5ccc6c(c5)OCO6)cc4)CC3)CC2)c1C
46	122	2	12	49	CCS(=O)(=O)N1CCC(N2CCC(Oc3ccc(S(=O)(=O)c4ccc5c(c4)OCO5)cc3)CC2)CC1
39	46	1.6	25	58	CCCS(=O)(=O)N1CCC(N2CCC(Oc3ccc(S(=O)(=O)c4ccc5c(c4)OCO5)cc3)CC2)CC1
10	19	3.2	7	59	CC(C)OC(=O)N1CCC(N2CCC(Oc3ccc(S(=O)(=O)c4ccc5c(c4)OCO5)cc3)CC2)CC1

SMILES	Ratio [1]	Ratio [2]	Ki [3] [nM]	Ratio [4]	Ratio [5]
O=C(Oc1ccccc1)N1CCC(N2CCC(Oc3ccc(S(=O)(=O)c4ccc5c(c4)OCO5)cc3)CC2)CC1	69	61	1.1	11	48
